Most compounds without a hit are left out; they make up all but 3% or so of the library.
SR-BI DiI-HDL act: SR-BI HDL lipid transfer activation; CHO ldlA[mSR-BI] cells, DiI-HDL uptake fluorescence, 3 h; 100 = double the neutral-control signal; activation, % at 12.5 µM; 320,000 compounds, 0.096% hits; AID 504775;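 active means mean replicate activation of at least 60% and every replicate at or above 60%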;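 further: 0% = median plate neutral-control signal and 100% = twice that signal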
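Material – SR-BI-overexpressing, LDLR-lacking CHO cells · Medium – BSA-supplemented, HEPES-buffered Ham's F12, pH 7.4 · Doses – single concentration · Times – compound with DiI-HDL co-incubation, 3 h at 37 °C · Measured by – bottom-read fluorescence, 550/595 nm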
ANO1 activ: mouse TMEM16A channel activation, primary screen; Q8BHY3; HEK293 TMEM16A/YFP-H148Q/I152L, iodide quench fluorescence; hits give low values; B-score at 10 µM; 340,000 compounds, 0.3% hits; AID 623877;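 active means fluorescence-ratio B-score plate-corrected deviation score at least 3 library SD below zero, with starting fluorescence score within 5 deviations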;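 further: channel opened by trigger with iodide after compound preincubation; score built on the fluorescence ratio of max minus min over baseline; more negative score means more quench and so TMEM16A activation or potentiation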
TMEM16A inh: mouse TMEM16A channel inhibition, primary screen | normalized B-score (activity score, 25-100; higher = stronger inhibition) at 10 µM | 310,000 compounds, 1.2% hits | Q8BHY3 | HEK293 TMEM16A/YFP iodide influx fluorescence, ionomycin;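 active means ratio plate-corrected score three or more library SD toward inhibition, starting fluorescence score within five deviations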;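 further: score derived from kinetic fluorescence span divided by baseline fluorescence per well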
Kir21 block: blocks the mouse Kir2.1 inward-rectifier potassium channel | B-score at 10 µM | P35561 | AID 1672 | HEK293-Kir2.1, FluxOR thallium flux fluorescence; hits give low values | 310,000 compounds, 0.85% hits;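 active means fluorescence ratio B-score at or below minus 3 SD of library scores, with starting-brightness B-score within 2 SD, cut at about -4.2 in these data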;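 further: channel flux triggered by added potassium and thallium sulfate stimulus; B-score of peak minus minimum fluorescence over baseline after thallium stimulus; more negative B-score means stronger Kir2.1 block with less thallium influx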
DNA FID counter: displaces DNA intercalator in HCV helicase counter-screen; DNA fluorescent intercalator displacement, fluorescence; inhibition, % at 7.9 µM; 290,000 compounds, 0.17% hits; AID 1845; in the data active means inhibition above about 37%;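 further: 0% = vehicle and 100% = reference compound; higher means more ethidium bromide displaced from hairpin DNA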
SR-BI HDL uptake: blocks mouse SR-BI lipid uptake from DiI-HDL | Q61009 | ldlA[mSR-BI] CHO cells, DiI-HDL uptake fluorescence, 3 h | inhibition, % at 12.5 µM | 320,000 compounds, 0.96% hits | AID 488896;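 active means mean replicate inhibition of at least 70% and a set share of replicates each scoring 70 or more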;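 further: 0% = median of neutral control wells and 100% = median of positive control wells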
Target sequence (Q61009 whole entry, looked up): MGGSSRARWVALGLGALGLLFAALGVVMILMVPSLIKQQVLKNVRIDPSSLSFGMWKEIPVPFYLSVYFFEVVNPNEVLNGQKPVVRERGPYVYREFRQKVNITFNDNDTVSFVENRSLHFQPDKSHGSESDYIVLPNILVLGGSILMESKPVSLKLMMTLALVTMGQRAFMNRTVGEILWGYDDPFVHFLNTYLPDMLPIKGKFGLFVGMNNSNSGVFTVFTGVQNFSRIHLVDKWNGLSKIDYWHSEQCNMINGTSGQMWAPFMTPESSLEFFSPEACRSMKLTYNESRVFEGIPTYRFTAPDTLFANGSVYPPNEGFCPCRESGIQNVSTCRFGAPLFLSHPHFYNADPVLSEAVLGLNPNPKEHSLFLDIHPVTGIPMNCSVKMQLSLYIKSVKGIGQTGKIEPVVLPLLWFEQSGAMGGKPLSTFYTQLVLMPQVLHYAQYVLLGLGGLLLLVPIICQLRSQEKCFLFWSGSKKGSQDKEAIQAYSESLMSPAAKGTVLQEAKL
Numbers without * were called inactive; i = inactive; . = no result shown.

SMILES | SR-BI DiI-HDL act | ANO1 activ | TMEM16A inh | Kir21 block | DNA FID counter | SR-BI HDL uptake
CCOc1ccc(CCNC(=O)CCOc2cc(C)ccc2C)cc1OCC | -26 | i | i | -5.1* | -39 | 26
COc1ccc(NC(=O)c2cc(C)nc3ccccc23)cc1S(=O)(=O)N1CCOCC1 | -32 | i | . | . | . | 32
O=C(Cc1cccs1)N1CCN(S(=O)(=O)c2ccc(Br)cc2)CC1 | 195* | i | i | -0.15 | -5 | -195
C/C(=N\NC(=O)c1ccccc1O)C1CC1 | -17 | i | i | 1.4 | -8 | 17
CCc1ccccc1NC(=O)COc1cccc(-n2cnnn2)c1 | . | i | i | 1.6 | -11 | .
COc1cc(/C=C(\C#N)c2nc3ccccc3[nH]2)ccc1Oc1ccc([N+](=O)[O-])cn1 | -74 | i | i | -0.84 | -1 | 74*
CCOC(=O)c1c(C)[nH]c(C(=O)NCC(c2ccco2)N2CCCCC2)c1C (configuration not stated) | 15 | i | . | . | . | -15
O=C(Oc1cccnc1)c1ccco1 | 27 | i | i | 0.2 | -1 | -27
CCOC(=O)N1CCN(C(=O)C2CCN(C(=O)c3ccccc3C)CC2)CC1 | -43 | i | . | . | . | 43
Cc1ccc2nc(SCCCCOc3ccccc3)[nH]c2c1 | . | i | 100* | -0.15 | -9 | .
COc1ccc(S(=O)(=O)NNc2nc(C)cc(C)n2)cc1[N+](=O)[O-] | -4 | i | i | -0.04 | -4 | 4
CCC(=O)c1ccccc1OCCCN1CCC(Cc2ccccc2)CC1 | -13 | i | i | -5.4* | 24 | 13
NC(=O)c1nn(-c2ccc(Cl)cc2Cl)c(=O)cc1O | -8 | i | i | 0.17 | -17 | 8
CCCCC(CC)C(=O)Nc1ncc([N+](=O)[O-])s1 (configuration not stated) | 28 | i | 100* | -0.06 | 1 | -28
CCOC(=O)c1sc2nc(Cc3ccc(Cl)cc3)[nH]c(=S)c2c1C | -16 | i | i | 1.4 | 4 | 16
O=C(N/N=C/c1ccco1)c1cccc(NC(=O)c2ccccc2Cl)c1 | -29 | i | i | -1.2 | -14 | 29
COc1ccccc1N1CCN(C(=O)C2CCCN(S(=O)(=O)c3ccc4c(c3)CCCN4C(C)=O)C2)CC1 (configuration not stated) | 23 | i | 25* | -0.43 | -66 | -23
Nc1ccccc1Sc1ccc(C(=O)c2ccccc2C(=O)O)cc1[N+](=O)[O-] | -1 | i | i | 0.66 | -9 | 1
CCN(CC(=O)Nc1cc(Cl)ccc1Cl)C(=O)c1ccc(-n2cccn2)cc1 | -15 | i | . | . | . | 15
CN(CC(=O)NCc1ccncc1)S(=O)(=O)c1ccc2ccccc2c1 | 13 | i | i | 0.02 | -6 | -13
CCOC(=O)C1(CCOc2ccccc2)CCN(Cc2cccs2)CC1 | 6 | i | i | -5* | 2 | -6
CCOC(=O)c1c(NC(C)=O)sc2c(OCC(O)CN(CC)CC)c(Br)ccc12 (configuration not stated) | -83 | i | i | 0.02 | 16 | 83*
COc1cccc(NC(=O)Cc2csc(NC(=O)Nc3ccccc3OC)n2)c1 | -53 | i | i | -0.57 | . | 53
COc1cccc(OC)c1C(=O)NNC(=O)c1cccc(COc2ccc3c(c2)CCC3)c1 | -76 | i | 25* | -0.85 | -28 | 76*
COc1ccc(NC(=O)Nc2cccc3ccccc23)c(OC)c1 | -71 | i | i | -1.1 | -13 | 71*
SMILES | SR-BI DiI-HDL act | ANO1 activ | TMEM16A inh | Kir21 block | DNA FID counter | SR-BI HDL uptake
CN(c1ccccc1)P(=O)(N(C)c1ccccc1)N(C)c1ccccc1 | 0 | i | i | -5.5* | -22 | 0
COc1cc(CN2CCc3c([nH]c4ccccc34)C2)cc(OC)c1 | -2 | i | i | -4.2* | 10 | 2
O=C(COc1ccc(Br)cc1Cl)NC1CCN(Cc2ccccc2)CC1 | -15 | i | i | -10* | 15 | 15
CCC(=O)N1CCN(c2ccc(Cl)cc2NC(=O)c2ccc(N3CCCC3)c([N+](=O)[O-])c2)CC1 | -76 | i | i | -0.26 | -6 | 76*
COc1ccc(Cn2c(=O)sc3ccccc32)cc1 | . | i | i | 0.23 | -10 | .
COc1ccc(CN2CCC(N(CCc3ccccc3)Cc3ccccc3)CC2)c(OC)c1 | -17 | i | i | -4.7* | 30 | 17
O=C(CN1CCCC(O)C1)N1c2ccccc2Sc2ccc(C(F)(F)F)cc21 (configuration not stated) | 17 | i | i | -0.37 | -4 | -17
Cc1cc(SCc2cccc(C(F)(F)F)c2)nc(=O)[nH]1 | 12 | i | i | 2.7 | -9 | -12
CC(CCc1ccccc1)NC(=O)CNc1cccc([N+](=O)[O-])c1 (configuration not stated) | . | i | i | -4.7* | -5 | .
CCCn1c(C)nnc1SCC(=O)NC1CCCCC1 | . | i | i | 0.24 | -3 | -14
COc1ccc(NC(=O)C2CCN(c3ncnc4c3nc3n4CCCCC3)CC2)c(OC)c1 | 25 | i | i | 1.2 | -48 | -25
CC(C)(C)c1ccc(C(=O)CCC(=O)OCC(=O)NCCc2ccc(S(N)(=O)=O)cc2)cc1 | -39 | i | . | . | . | 39
O=C(CN(c1cccc(Br)c1)S(=O)(=O)c1ccccc1)N/N=C/c1cc([N+](=O)[O-])ccc1O | -124 | i | i | -0.02 | . | 124*
O=C(Cc1ccc(NC(=O)C2CCCN(C(=O)C3CCC3)C2)cc1)Nc1ccc(C(=O)N2CCOCC2)cc1 (configuration not stated) | 4 | . | . | . | . | -4
CCn1c(SCC(=O)N/N=C/c2cccs2)nc2ccccc21 | 6 | i | i | -4.8* | -9 | -6
Cc1ccc(C(=O)NC(=S)N2CCN(C)CC2)cc1Br | 3 | i | . | 0.43 | 4 | -3
CC(Oc1ccc(Cl)cc1Cl)C(=O)N(C)c1ccccc1 (configuration not stated) | 26 | i | i | -6.4* | -24 | -26
CCCN(CCC)C(=O)Cn1c(=O)c2ccccc2n2c(=S)sc(-c3ccccc3C)c12 | -18 | -7.6* | i | 0.55 | -4 | 18
O=C(c1ccccc1)N1CCN(C(=O)C2CC2)CC1 | 19 | i | i | 1.5 | -2 | -19
C/C(=C\C(=O)c1ccc(Br)cc1)NCc1ccccc1 | 8 | i | i | -0.56 | -2 | -8
CC1(C)NC(=O)N(CC(=O)OCC(=O)c2ccc(F)cc2)C1=O | 152* | i | i | 0.02 | . | -152
CC(=O)c1cccc(OC(=O)C2=CC=CN3CCS(=O)(=O)N=C23)c1 | 23 | i | . | . | . | -23
NC(=O)CCCn1c(C(=O)c2cc(Cl)c(N)c(Cl)c2)c2ccc([N+](=O)[O-])cc2[n+]1[O-] | -28 | i | i | 1.4 | . | 28
Oc1ccc(Cl)cc1C1=NNC(c2cccs2)C1 (configuration not stated) | -13 | i | i | -0.87 | -3 | 13
